{"source": "ChEMBL document CHEMBL1138494", "about": "“Human glucagon receptor antagonists with thiazole cores. A novel series with superior pharmacokinetic properties” (J Med Chem, 2009)", "key": {"Homo sapiens [1]": {"species_on_record": "Homo sapiens", "assay": "Selectivity ratio of IC50 for human recombinant glucagon receptor to IC50 for human recombinant GIPR", "outline": "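Competition binding of compounds to recombinant human glucagon and GIP receptors on BHK cell membranes, run in parallel as a scintillation proximity assay and, for selected compounds, as a membrane filtration assay.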"}, "Glucagon receptor": {"biological_target": "Glucagon receptor (Homo sapiens, UniProt P47871)", "sequence (P47871 whole entry)": "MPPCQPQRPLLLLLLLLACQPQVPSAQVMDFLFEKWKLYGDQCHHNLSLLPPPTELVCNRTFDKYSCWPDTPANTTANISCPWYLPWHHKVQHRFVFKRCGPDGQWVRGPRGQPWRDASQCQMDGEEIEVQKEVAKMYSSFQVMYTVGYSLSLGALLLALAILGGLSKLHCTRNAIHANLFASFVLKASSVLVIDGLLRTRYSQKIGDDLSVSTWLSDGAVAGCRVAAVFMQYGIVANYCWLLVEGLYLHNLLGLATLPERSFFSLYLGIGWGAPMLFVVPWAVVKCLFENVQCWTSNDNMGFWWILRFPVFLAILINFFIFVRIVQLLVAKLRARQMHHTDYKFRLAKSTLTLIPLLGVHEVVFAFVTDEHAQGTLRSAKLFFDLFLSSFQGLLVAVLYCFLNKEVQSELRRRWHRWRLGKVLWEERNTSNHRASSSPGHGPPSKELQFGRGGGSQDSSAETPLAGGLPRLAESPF", "assay": "Displacement of [125I]porcine glucagon from human recombinant glucagon receptor expressed in BHK cells by scintillation proximity assay", "format": "cell-based"}, "[2]": {"assay": "Half life in fasted Sprague-Dawley rat plasma at 1.9 mg/kg, iv by HTLC-MS/MS analysis", "format": "ADME, organism-based", "parameters": "dose 1.9 mg/kg, route intravenous", "outline": "(§1)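 Rats were dosed intravenously and perorally in separate arms, and plasma concentration-time profiles were obtained. Half-life was taken from the iv arm. Clearance, oral bioavailability, Cmax and Tmax were derived from the profiles.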"}, "[3]": {"assay": "Oral bioavailability in fasted Sprague-Dawley rat at 3.9 mg/kg by HTLC-MS/MS analysis", "format": "ADME, organism-based", "conditions": "in vivo", "outline": "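Separate intravenous and peroral dosing arms per compound, with plasma concentration followed against time. Oral bioavailability (F_po) is reported per compound together with the intravenous half-life and clearance. The dose used for each arm is listed per compound.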"}, "[4]": {"assay": "Clearance in fasted Sprague-Dawley rat at 1.9 mg/kg, iv and 3.9 mg/kg, po by HTLC-MS/MS analysis", "format": "ADME, organism-based", "conditions": "in vivo", "outline": "as §1"}, "[5]": {"assay": "Tmax in fasted Sprague-Dawley rat at 1.9 mg/kg, iv and 3.9 mg/kg, po by HTLC-MS/MS analysis", "format": "ADME, organism-based", "conditions": "in vivo", "outline": "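Plasma concentration–time profiles were recorded after separate intravenous and peroral dosing at the per-compound doses listed. T_max is reported in min alongside C_max (ng/mL), intravenous half-life and clearance ((mL/min)/kg).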"}, "[6]": {"biological_target": "T1, Gastric inhibitory polypeptide receptor (Homo sapiens, UniProt P48546)", "T1 sequence (P48546 whole entry)": "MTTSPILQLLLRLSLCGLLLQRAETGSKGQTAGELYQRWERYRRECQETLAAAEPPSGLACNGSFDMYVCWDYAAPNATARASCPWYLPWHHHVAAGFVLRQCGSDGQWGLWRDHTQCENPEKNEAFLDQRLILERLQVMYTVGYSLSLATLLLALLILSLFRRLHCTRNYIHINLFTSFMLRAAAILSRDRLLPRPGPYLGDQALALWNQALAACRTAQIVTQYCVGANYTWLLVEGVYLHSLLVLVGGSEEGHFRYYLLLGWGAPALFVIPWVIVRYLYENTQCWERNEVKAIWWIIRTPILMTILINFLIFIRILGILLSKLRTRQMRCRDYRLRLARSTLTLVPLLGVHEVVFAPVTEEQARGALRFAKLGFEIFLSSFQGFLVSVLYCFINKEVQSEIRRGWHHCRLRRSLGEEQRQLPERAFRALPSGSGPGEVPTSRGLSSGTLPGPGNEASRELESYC", "assay": "Displacement of [125I]porcine GIP from human recombinant GIPR receptor expressed in BHK cells by scintillation proximity assay", "format": "cell-based"}, "[7]": {"assay": "Cmax in fasted Sprague-Dawley rat at 1.9 mg/kg, iv and 3.9 mg/kg, po by HTLC-MS/MS analysis", "format": "ADME, organism-based", "conditions": "in vivo", "outline": "as §1"}, "Homo sapiens [8]": {"species_on_record": "Homo sapiens", "assay": "Selectivity for human recombinant glucagon receptor over human GLP1R"}}, "data": [{"smiles": "O=C(O)CCNC(=O)c1ccc(CN(c2ccc(C3=CCCCC3)cc2)c2nc(-c3ccc(C(F)(F)F)cc3)cs2)cc1", "values": [{"measurement": "fold change (FC)", "setting": "Homo sapiens [1]", "result": 5}, {"measurement": "IC50", "setting": "Glucagon receptor", "result": 48, "unit": "nM"}, {"measurement": "half-life", "setting": "[2]", "result": 35, "unit": "min"}, {"measurement": "bioavailability", "setting": "[3]", "result": 3, "unit": "%"}, {"measurement": "clearance", "setting": "[4]", "result": 44, "unit": "mL/min/kg"}, {"measurement": "Tmax", "setting": "[5]", "result": 30, "unit": "min"}, {"measurement": "IC50", "setting": "[6]", "result": 368, "unit": "nM"}, {"measurement": "Cmax", "setting": "[7]", "result": 36, "unit": "ng/mL"}, {"measurement": "fold change (FC)", "setting": "Homo sapiens [8]", "result": "> 50"}]}]}
